# Results published in ChEMBL document CHEMBL4038284, “Synthesis of novel quinoline-based 4,5-dihydro-1H-pyrazoles as potential anticancer, antifungal, antibacterial and antiprotozoal agents” (Eur J Med Chem, 2017).
# Active and inactive are the calls of the source. The rule behind the calls is not given here.
# Key:
# SF-295 = assay: Growth inhibition of human SF295 cells at 10 uM incubated for 48 hrs by sulforhodamine B assay; format: functional, cell-based
# How it was run: (§1)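 NCI 60-line panel, single 10 μM dose. Cells were grown in RPMI-1640 with 5% FBS and 2 mM L-glutamine and pre-incubated 24 h before compound addition (DMSO stock). Exposure was 48 h at 37 °C, 5% CO2. Cells were fixed with cold TCA (10% final), stained with 0.4% SRB, bound dye dissolved in 10 mM Tris base, A515 read. Growth was taken relative to time-zero and untreated control plates.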
# DU-145 = assay: Growth inhibition of human DU145 cells at 10 uM incubated for 48 hrs by sulforhodamine B assay; format: functional, cell-based
# How it was run: (§2)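 NCI 60-cell-line screen at a single 10 µM dose. Cells in RPMI-1640 with 5% FBS and 2 mM L-glutamine, pre-incubated 24 h, then treated for 48 h at 37 °C. TCA fixation, sulforhodamine B staining, absorbance at 515 nm. Percentage growth calculated against time-zero and untreated controls.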
# Cryptococcus neoformans [1] = assay: Antifungal activity against Cryptococcus neoformans ATCC 32264 incubated for 48 hrs under dark condition by broth microdilution method; format: functional; details: ATCC 32264, 48 h
# How it was run: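 CLSI M27-A3 broth microdilution in RPMI-1640, DMSO ≤1%, compounds at 250-0.98 µg/mL final. Inoculum 1-5 × 10^3 CFU/mL. Incubated 48 h at 30 °C in a moist dark chamber, read at OD405. MIC80 and MIC50 taken from % inhibition dose-response curves (mean ± SEM, triplicate). Amphotericin B was the positive control.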
# A549 = assay: Growth inhibition of human A549/ATCC cells at 10 uM incubated for 48 hrs by sulforhodamine B assay; format: functional, cell-based; how it was run: as §2
# NCI-H23 = assay: Growth inhibition of human NCI-H23 cells at 10 uM incubated for 48 hrs by sulforhodamine B assay; format: functional, cell-based; how it was run: as §1
# NCI/ADR-RES = assay: Growth inhibition of human NCI/ADR-RES cells at 10 uM incubated for 48 hrs by sulforhodamine B assay; format: functional, cell-based; how it was run: as §1
# HOP-92 = assay: Growth inhibition of human HOP92 cells at 10 uM incubated for 48 hrs by sulforhodamine B assay; format: functional, cell-based; how it was run: as §1
# T47D = assay: Growth inhibition of human T47D cells at 10 uM incubated for 48 hrs by sulforhodamine B assay; format: functional, cell-based
# How it was run: (§3)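 NCI-60 single-dose screen at 10 µM for 48 h. Cells were grown in RPMI-1640 with 5% FBS and 2 mM L-glutamine and preincubated 24 h before compound. Time-zero plates were TCA-fixed at compound addition. After exposure, cells were TCA-fixed, stained with SRB and read at 515 nm. Percentage growth was calculated against time-zero and untreated-control absorbances.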
# SK-OV-3 = assay: Growth inhibition of human SKOV3 cells at 10 uM incubated for 48 hrs by sulforhodamine B assay; format: functional, cell-based; how it was run: as §3
# Cryptococcus neoformans [2] = assay: Growth inhibition of Cryptococcus neoformans ATCC 32264 at 31.25 ug/ml incubated for 48 hrs under dark condition by broth microdilution method relative to control; format: functional; details: ATCC 32264, 48 h, read-out: GI
# How it was run: (§4)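 CLSI M27-A3 broth microdilution in RPMI-1640, DMSO ≤1%. Inoculum 1-5 × 10^3 CFU/mL. Incubated 48 h at 30 °C, dark. % inhibition = 100 − (OD405 test − sterility control)/(OD405 growth control − sterility control), with growth and sterility control wells. Triplicate.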
# NCI-H522 = assay: Growth inhibition of human NCI-H522 cells at 10 uM incubated for 48 hrs by sulforhodamine B assay; format: functional, cell-based; how it was run: as §1
# OVCAR-8 = assay: Growth inhibition of human OVCAR8 cells at 10 uM incubated for 48 hrs by sulforhodamine B assay; format: functional, cell-based; how it was run: as §1
# MDA-MB-231 = assay: Growth inhibition of human MDA-MB-231 cells at 10 uM incubated for 48 hrs by sulforhodamine B assay; format: functional, cell-based; how it was run: as §1
# U-251 = assay: Growth inhibition of human U251 cells at 10 uM incubated for 48 hrs by sulforhodamine B assay; format: functional, cell-based; how it was run: as §3
# SK-MEL-2 = assay: Growth inhibition of human SK-MEL-2 cells at 10 uM incubated for 48 hrs by sulforhodamine B assay; format: functional, cell-based; how it was run: as §3
# 786-0 = assay: Growth inhibition of human 786-0 cells at 10 uM incubated for 48 hrs by sulforhodamine B assay; format: functional, cell-based; how it was run: as §2
# NCI-H322M = assay: Growth inhibition of human NCI-H322M cells at 10 uM incubated for 48 hrs by sulforhodamine B assay; format: functional, cell-based; how it was run: as §1
# CAKI-1 = assay: Growth inhibition of human Caki1 cells at 10 uM incubated for 48 hrs by sulforhodamine B assay; format: functional, cell-based; how it was run: as §2
# Klebsiella pneumoniae = assay: Antibacterial activity against carbapenemase positive Klebsiella pneumoniae BAA 1705 after 24 hrs by resazurin dye based microdilution assay; format: functional; details: BAA 1705, 24 h
# How it was run: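 MIC taken as the lowest concentration giving visible inhibition and/or by resazurin (1 mg/mL). Gentamicin was the control. Run in duplicate, repeated at least three times.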
# HCT-15 = assay: Growth inhibition of human HCT15 cells at 10 uM incubated for 48 hrs by sulforhodamine B assay; format: functional, cell-based; how it was run: as §2
# EKVX = assay: Growth inhibition of human EKVX cells at 10 uM incubated for 48 hrs by sulforhodamine B assay; format: functional, cell-based; how it was run: as §2
# SK-MEL-5 = assay: Growth inhibition of human SK-MEL-5 cells at 10 uM incubated for 48 hrs by sulforhodamine B assay; format: functional, cell-based; how it was run: as §3
# Staphylococcus aureus = assay: Antibacterial activity against methicillin-resistant Staphylococcus aureus ATCC 43300 after 24 hrs by resazurin dye based microdilution assay; format: functional; details: ATCC 43300, 24 h
# How it was run: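 Broth microdilution in Mueller Hinton broth, inoculum 5 × 10^5 – 8 × 10^5. Compound stocks diluted in MHB with 5% DMSO and 0.1% Tween 80. Incubation 24 h at 35-37 °C. MIC is the lowest concentration with visible growth inhibition and/or by resazurin (1 mg/mL) read-out. Gentamicin as control. Run in duplicate, replicated at least three times.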
# SNB-75 = assay: Growth inhibition of human SNB75 cells at 10 uM incubated for 48 hrs by sulforhodamine B assay; format: functional, cell-based; how it was run: as §3
# MOLT-4 = assay: Growth inhibition of human MOLT4 cells at 10 uM incubated for 48 hrs by sulforhodamine B assay; format: functional, cell-based; how it was run: as §1
# Cryptococcus neoformans [3] = assay: Growth inhibition of Cryptococcus neoformans ATCC 32264 at 250 ug/ml incubated for 48 hrs under dark condition by broth microdilution method relative to control; format: functional; details: ATCC 32264, 48 h, read-out: GI; how it was run: as §4
# A498 = assay: Growth inhibition of human A498 cells at 10 uM incubated for 48 hrs by sulforhodamine B assay; format: functional, cell-based; how it was run: as §2
# HOP-62 = assay: Growth inhibition of human HOP62 cells at 10 uM incubated for 48 hrs by sulforhodamine B assay; format: functional, cell-based; how it was run: as §2
# BT-549 = assay: Growth inhibition of human BT549 cells at 10 uM incubated for 48 hrs by sulforhodamine B assay; format: functional, cell-based; how it was run: as §2
# SF-268 = assay: Growth inhibition of human SF268 cells at 10 uM incubated for 48 hrs by sulforhodamine B assay; format: functional, cell-based; how it was run: as §1
# Candida albicans = assay: Growth inhibition of Candida albicans ATCC 10231 at 31.25 ug/ml incubated for 48 hrs under dark condition by broth microdilution method relative to control; format: functional; details: ATCC 10231, 48 h, read-out: GI; how it was run: as §4
smiles,measurement,setting,value
Clc1ccc(C2=NN(c3cc(Cl)cc(Cl)c3)C(c3cccc(Nc4ccnc5cc(Cl)ccc45)c3)C2)cc1 (configuration not stated),growth inhibition (GI),SF-295,inactive
same,growth inhibition (GI),DU-145,inactive
same,MIC50,Cryptococcus neoformans [1],≥ 250 µg/mL
same,MIC80,Cryptococcus neoformans [1],≥ 250 µg/mL
same,growth inhibition (GI),A549,inactive
same,growth inhibition (GI),NCI-H23,inactive
same,growth inhibition (GI),NCI/ADR-RES,inactive
same,growth inhibition (GI),HOP-92,inactive
same,growth inhibition (GI),T47D,inactive
same,growth inhibition (GI),SK-OV-3,inactive
same,inhibition of growth at 31.25 µg/mL,Cryptococcus neoformans [2],0%
same,growth inhibition (GI),NCI-H522,inactive
same,growth inhibition (GI),OVCAR-8,inactive
same,growth inhibition (GI),MDA-MB-231,inactive
same,growth inhibition (GI),U-251,inactive
same,growth inhibition (GI),SK-MEL-2,inactive
same,growth inhibition (GI),786-0,inactive
same,growth inhibition (GI),NCI-H322M,inactive
same,growth inhibition (GI),CAKI-1,inactive
same,MIC,Klebsiella pneumoniae,> 1000 µg/mL
same,growth inhibition (GI),HCT-15,inactive
same,growth inhibition (GI),EKVX,inactive
same,growth inhibition (GI),SK-MEL-5,inactive
same,MIC,Staphylococcus aureus,> 1000 µg/mL
same,growth inhibition (GI),SNB-75,inactive
same,growth inhibition (GI),MOLT-4,inactive
same,inhibition of growth at 250 µg/mL,Cryptococcus neoformans [3],8.42%
same,growth inhibition (GI),A498,inactive
same,growth inhibition (GI),HOP-62,inactive
same,growth inhibition (GI),BT-549,inactive
same,growth inhibition (GI),SF-268,inactive
same,inhibition of growth at 31.25 µg/mL,Candida albicans,13.6%
